# Data published in ChEMBL document CHEMBL2429739, “Double-targeting using a TrkC ligand conjugated to dipyrrometheneboron difluoride (BODIPY) based photodynamic therapy (PDT) agent” (J Med Chem, 2013).
# Activity calls are given as the source filed them. The rule behind the calls is not given here.
# Experiments:
# NIH3T3 [1] = experiment: Dark cytotoxicity against mouse NIH/3T3 cells expressing TrkC assessed as cell viability by MTT assay; format: cell-based
# Summary of the method: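 NIH3T3-TrkC cells given the same 2 h agent treatment and wash as in the light assay, but kept without illumination. Viability measured by MTT; three runs.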
# NIH3T3 [2] = experiment: Cytotoxicity against wild type mouse NIH/3T3 cells assessed as cell viability after 2 hrs followed by 7.3 J/cm'2 halogen light irradiation measured after 24 hrs by MTT assay; format: cell-based; conditions: nih3t3, 24 h
# Summary of the method: (§1)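 Cells seeded overnight at about 10,000/well (NIH3T3-TrkC) or 7000/well (NIH3T3-WT, SY5Y). Agent applied at 0.02–2 μM final in protein-free PFHM-II medium (<0.001% DMSO) for 2 h. Cells washed and given fresh medium, then irradiated with >480 nm halogen light at 12.2 mW/cm2 (7.3 J/cm2, 10 min). After 24 h, MTT added for 3.5 h; OD read at 570 nm. % dead = 100 − (OD treated/OD control)×100; three runs.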
# NIH3T3 [3] = experiment: Cytotoxicity against mouse NIH/3T3 cells expressing TrkC assessed as cell viability incubated for 2 hrs followed by 7.3 J/cm'2 halogen light irradiation measured after 24 hrs by MTT assay; format: functional, cell-based; conditions: for IC50: NIH3T3, light or radiation study; summary of the method: as §1
# [4] = Cellular uptake in lysosome of mouse NIH/3T3 cells expressing TrkC at 1 uM after 12 hrs by confocal microscopy; format: ADME, cell-based; conditions: nih3t3, 12 h
# Summary of the method: (§2)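 NIH3T3-TrkC cells (grown in DMEM/F12 with G418 and 10% newborn calf serum) incubated with agent at 1 μM for 12 h at 37 °C, then PBS-washed. Co-stained with LysoTracker Red 500 nM for 30 min at 37 °C, or with MitoTracker Deep Red / ER-Tracker Blue-White at 100 nm for 15 min. Washed again, then live cells imaged by multiphoton confocal Z-stacks in 0.5 μm steps.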
# Mus musculus = experiment: Toxicity in mouse under dark condition at 100 mg/kg after 12 days; format: organism-based; design: dose 100 mg/kg; conditions: in vivo, 288 h
# NIH3T3 [5] = experiment: Cellular uptake in wild type mouse NIH/3T3 cells at 0.5 uM after 2 hrs by confocal microscopy; format: ADME, cell-based; conditions: nih3t3, 2 h
# Summary of the method: (§3)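 TrkC-transfected or wild-type NIH3T3 cells exposed to agent at 0.5 μM in supernatant for 2 h. Cells washed three times with PBS, then imaged live by confocal microscopy. Intracellular fluorescence intensity was quantified over 100 cells.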
# NIH3T3 [6] = experiment: Cellular uptake in mouse NIH/3T3 cells expressing TrkC at 0.5 uM after 2 hrs by confocal microscopy; format: ADME, cell-based; conditions: nih3t3, 2 h; summary of the method: as §3
# NIH3T3 [7] = experiment: Cytotoxicity against mouse NIH/3T3 cells expressing TrkC assessed as cell viability incubated for 2 hrs followed by 7.3 J/cm'2 halogen light irradiation measured after 24 hrs by MTT assay in presence of 3.5 nM of NT3; format: functional, cell-based
# Summary of the method: (§4)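 NIH3T3-TrkC cells treated for 2 h with agent (0.02–2 μM) together with a constant 20 μM IY-IY or 3.5 nM NT-3 competitor. Cells washed, then irradiated at >480 nm, 12.2 mW/cm2, 7.3 J/cm2. After 24 h, viability read by MTT (OD 570 nm) and expressed as % dead cells; three runs.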
# [8] = Cytotoxicity against human SH-SY5Y cells expressing TrkC assessed as cell viability after 2 hrs followed by 7.3 J/cm'2 halogen light irradiation measured after 24 hrs by MTT assay; format: functional, cell-based; conditions: light or radiation study; summary of the method: as §1
# NIH3T3 [9] = experiment: Cytotoxicity against mouse NIH/3T3 cells expressing TrkC assessed as cell viability incubated for 2 hrs followed by 7.3 J/cm'2 halogen light irradiation measured after 24 hrs by MTT assay in presence of 20 uM of IY-IY; format: functional, cell-based; summary of the method: as §4
# [10] = Cellular uptake in mitochondria of mouse NIH/3T3 cells expressing TrkC at 1 uM after 12 hrs by confocal microscopy; format: ADME; conditions: nih3t3, 12 h; summary of the method: as §2
# [11] = Cellular uptake in endoplasmic reticulum of mouse NIH/3T3 cells expressing TrkC at 1 uM after 12 hrs by confocal microscopy; format: ADME, cell-based; conditions: nih3t3, 12 h; summary of the method: as §2
Compound,Activity (NIH3T3 [1]),Activity (NIH3T3 [2]),Activity (NIH3T3 [3]),IC50 (NIH3T3 [3]) [nM],Drug uptake [4],Activity (Mus musculus),Drug uptake (NIH3T3 [5]),Drug uptake (NIH3T3 [6]),Activity (NIH3T3 [7]),IC50 [8] [nM],Activity (NIH3T3 [9]),Drug uptake [10],Drug uptake [11]
CC[C@H](C)[C@H](N)c1cn([C@@H](Cc2ccc(O)cc2)C(=O)N2CCN(c3nc(NCCOCCOCCOCc4cn(CCCC5=C6C(C)=C(I)C(C)=[N+]6[B-](F)(F)n6c(C)c(I)c(C)c65)nn4)nc(N4CCN(C(=O)[C@H](Cc5ccc(O)cc5)n5cc([C@@H](N)[C@@H](C)CC)nn5)CC4)n3)CC2)nn1,Non-toxic,Active,Dose-dependent effect,350,Active,Non-toxic,Not Active,Active,Active,150,Active,Not Active,Not Active
CC[C@H](C)[C@@H](C(=O)N1CCN(c2nc(NCCOCCOCCOCc3cn(CCCC4=C5C(C)=C(I)C(C)=[N+]5[B-](F)(F)n5c(C)c(I)c(C)c54)nn3)nc(N3CCN(C(=O)[C@H]([C@@H](C)CC)n4cc([C@@H](N)Cc5ccc(O)cc5)nn4)CC3)n2)CC1)n1cc([C@@H](N)Cc2ccc(O)cc2)nn1,–,–,–,> 2000,–,–,–,Not Active,–,–,–,–,–
